Results from ChEMBL document CHEMBL1137650, “An OXA-66/OXA-51-like carbapenemase and possibly an efflux pump are associated with resistance to imipenem in Acinetobacter baumannii” (2007).

What was measured:
[1] = system: Acinetobacter baumannii; assay: Antibacterial activity against imipenem-susceptible Acinetobacter baumannii ab1308 by broth dilution method; format: functional
Method in brief: (§1)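 Clinical A. baumannii isolates collected at three Taiwanese hospitals, routinely grown in tryptic soy broth at 37°C for 18 h. MICs (μg ml⁻¹) were determined by broth dilution following CLSI recommendations, or by Etest strips following the manufacturer's instructions.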

[2] = system: Acinetobacter baumannii; assay: Antibacterial activity against imipenem-susceptible Acinetobacter baumannii ab1316 by broth dilution method; format: functional; method in brief: as §1
[3] = system: Acinetobacter baumannii; assay: Antibacterial activity against imipenem-resistant Acinetobacter baumannii abh26 by broth dilution method; format: functional
Method in brief: (§2)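 Clinical isolates were collected at three Taiwan hospitals (1993–2003) and grown in tryptic soy broth at 37°C for 18 h. MIC by broth dilution following CLSI recommendations.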

[4] = system: Acinetobacter baumannii; assay: Antibacterial activity against imipenem-susceptible Acinetobacter baumannii ab8 by broth dilution method; format: functional; method in brief: as §2
[5] = system: Acinetobacter baumannii; assay: Antibacterial activity against imipenem-resistant Acinetobacter baumannii abh18 by broth dilution method; format: functional; method in brief: as §2
[6] = system: Acinetobacter baumannii; assay: Antibacterial activity against imipenem-susceptible Acinetobacter baumannii ab12 by broth dilution method; format: functional; method in brief: as §2
[7] = system: Acinetobacter baumannii; assay: Antibacterial activity against imipenem-susceptible Acinetobacter baumannii ab4 by broth dilution method; format: functional; method in brief: as §2
[8] = system: Acinetobacter baumannii; assay: Antibacterial activity against imipenem-resistant Acinetobacter baumannii ab1266 by broth dilution method; format: functional; method in brief: as §2
[9] = system: Acinetobacter baumannii; assay: Antibacterial activity against imipenem-resistant Acinetobacter baumannii ab1265 by broth dilution method; format: functional; method in brief: as §2
[10] = system: Acinetobacter baumannii; assay: Antibacterial activity against imipenem-resistant Acinetobacter baumannii abh11 by broth dilution method; format: functional; method in brief: as §2
[11] = system: Acinetobacter baumannii; assay: Antibacterial activity against imipenem-resistant Acinetobacter baumannii abh37 by broth dilution method; format: functional; method in brief: as §2
[12] = system: Acinetobacter baumannii; assay: Antibacterial activity against imipenem-susceptible Acinetobacter baumannii ATCC 19606 by broth dilution method; format: functional; details: ATCC 19606 = CIP 70.34 = JCM 6841
[13] = system: Acinetobacter baumannii; assay: Antibacterial activity against imipenem-resistant Acinetobacter baumannii abh9 by broth dilution method; format: functional; method in brief: as §2
[14] = system: Acinetobacter baumannii; assay: Antibacterial activity against imipenem-resistant Acinetobacter baumannii abh39 by broth dilution method; format: functional; method in brief: as §2
[15] = system: Acinetobacter baumannii; assay: Antibacterial activity against imipenem-resistant Acinetobacter baumannii abh29 by broth dilution method; format: functional; method in brief: as §2
[16] = system: Acinetobacter baumannii; assay: Antibacterial activity against imipenem-susceptible Acinetobacter baumannii ab20 by broth dilution method; format: functional; method in brief: as §2
[17] = system: Acinetobacter baumannii; assay: Antibacterial activity against imipenem-susceptible Acinetobacter baumannii ab3 by broth dilution method; format: functional; method in brief: as §2
[18] = system: Acinetobacter baumannii; assay: Antibacterial activity against imipenem-resistant Acinetobacter baumannii abh36 by broth dilution method; format: functional; method in brief: as §2
[19] = system: Acinetobacter baumannii; assay: Antibacterial activity against imipenem-resistant Acinetobacter baumannii abh20 by broth dilution method; format: functional; method in brief: as §2
[20] = system: Acinetobacter baumannii; assay: Antibacterial activity against imipenem-susceptible Acinetobacter baumannii ab1254 by broth dilution method; format: functional; method in brief: as §2
[21] = system: Acinetobacter baumannii; assay: Antibacterial activity against imipenem-resistant Acinetobacter baumannii abh14 by broth dilution method; format: functional; method in brief: as §2
[22] = system: Acinetobacter baumannii; assay: Antibacterial activity against imipenem-intermediate Acinetobacter baumannii ab1297 by broth dilution method; format: functional; method in brief: as §1
[23] = system: Acinetobacter baumannii; assay: Antibacterial activity against imipenem-resistant Acinetobacter baumannii abh13 by broth dilution method; format: functional; method in brief: as §2
[24] = system: Acinetobacter baumannii; assay: Antibacterial activity against imipenem-resistant Acinetobacter baumannii abh17 by broth dilution method; format: functional; method in brief: as §2
[25] = system: Acinetobacter baumannii; assay: Antibacterial activity against imipenem-resistant Acinetobacter baumannii ISAB ab8(r) by broth dilution method; format: functional
[26] = system: Acinetobacter baumannii; assay: Ratio of MIC for Acinetobacter baumannii ISAB ab1254(r) to MIC for Acinetobacter baumannii ISAB […] in presence of 2 ug/ml efflux pump inhibitor carbonyl cyanide m-chlorophenyl-hydrazone; format: functional
[27] = system: Acinetobacter baumannii; assay: Antibacterial activity against imipenem-resistant Acinetobacter baumannii ISAB ab1254(r) by broth dilution method; format: functional
[28] = system: Acinetobacter baumannii; assay: Ratio of MIC for Acinetobacter baumannii ISAB ab8(r) to MIC for Acinetobacter baumannii ISAB ab8(r) in presence of 2 ug/ml efflux pump inhibitor carbonyl cyanide m-chlorophenyl-hydrazone; format: functional
[29] = system: Acinetobacter baumannii; assay: Antibacterial activity against imipenem-resistant Acinetobacter baumannii ISAB ab8(r) by broth dilution method in presence of 2 ug/ml efflux pump inhibitor carbonyl cyanide m-chlorophenyl-hydrazone; format: functional
[30] = system: Acinetobacter baumannii; assay: Antibacterial activity against imipenem-resistant Acinetobacter baumannii ISAB ab1254(r) by broth dilution method in presence of 2 ug/ml efflux pump inhibitor carbonyl cyanide m-chlorophenyl-hydrazone; format: functional
[31] = system: Acinetobacter baumannii; assay: Ratio of MIC for Acinetobacter baumannii ISAB ab8(r) to MIC for Acinetobacter baumannii ISAB ab8(r) in presence of […] ug/ml efflux pump inhibitor carbonyl cyanide m-chlorophenyl-hydrazone; format: functional
[32] = system: Acinetobacter baumannii; assay: Antibacterial activity against imipenem-resistant Acinetobacter baumannii ISAB ab1254(r) by broth dilution method in presence of 24 ug/ml efflux pump inhibitor carbonyl cyanide m-chlorophenyl-hydrazone; format: functional
[33] = system: Escherichia coli; assay: Antibacterial activity against Escherichia coli TOP10 expressing imipenem-resistant Acinetobacter baumannii ab1266 blaoxa-66 gene by Etest; format: functional
Method in brief: (§3)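 E. coli TOP10 carrying empty pBAD/Myc-His or pBAD/Myc-His with blaOXA-66 cloned from the named strain, grown at 37°C in LB with 50 μg/ml ampicillin to OD600 0.5. Plated on Mueller-Hinton agar with 50 μg/ml ampicillin and 0.002% arabinose for induction. Imipenem MIC read by Etest.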

[34] = system: Acinetobacter baumannii; assay: Ratio of MIC for Acinetobacter baumannii ISAB ab8(r) to MIC for Acinetobacter baumannii ISAB ab1254(r) in presence of […] ug/ml efflux pump inhibitor carbonyl cyanide m-chlorophenyl-hydrazone; format: functional
[35] = system: Acinetobacter baumannii; assay: microbe, parasite or virus in culture; details: ISAB ab8(r)
[36] = system: Escherichia coli; assay: Antibacterial activity against Escherichia coli TOP10 by Etest; format: functional; method in brief: as §3
[37] = system: Escherichia coli; assay: Antibacterial activity against Escherichia coli TOP10 expressing imipenem-susceptible Acinetobacter baumannii ab1254 blaoxa-66 gene by Etest; format: functional; method in brief: as §3

O=C(O)c1cn(C2CC2)c2cc(N3CCNCC3)c(F)cc2c1=O [CIPROFLOXACIN]
0.38 µg/mL: MIC [4]
0.75 µg/mL: MIC [12]
0.25 µg/mL: MIC [6] | MIC [7]
0.125 µg/mL: MIC [17]
3 µg/mL: MIC [16]
> 32 µg/mL: MIC [1] | MIC [2] | MIC [3] | MIC [5] | MIC [8] | MIC [9] | MIC [10] | MIC [11] | MIC [13] | MIC [14] | MIC [15] | MIC [18] | MIC [19] | MIC [20] | MIC [21] | MIC [22] | MIC [23] | MIC [24]

CC(C)(O/N=C(\C(=O)N[C@@H]1C(=O)N2C(C(=O)[O-])=C(C[n+]3ccccc3)CS[C@H]12)c1csc(N)n1)C(=O)O [CEFTAZIDIME]
> 256 µg/mL: MIC [1] | MIC [2] | MIC [3] | MIC [5] | MIC [8] | MIC [9] | MIC [10] | MIC [11] | MIC [13] | MIC [14] | MIC [15] | MIC [18] | MIC [19] | MIC [20] | MIC [21] | MIC [22] | MIC [23] | MIC [24]
32 µg/mL: MIC [7]
48 µg/mL: MIC [4] | MIC [6] | MIC [17]
24 µg/mL: MIC [16]

CO/N=C(\C(=O)N[C@@H]1C(=O)N2C(C(=O)O)=C(COC(C)=O)CS[C@H]12)c1csc(N)n1 [CEFOTAXIME]
> 256 µg/mL: MIC [1] | MIC [2] | MIC [3] | MIC [4] | MIC [5] | MIC [6] | MIC [7] | MIC [8] | MIC [9] | MIC [10] | MIC [11] | MIC [13] | MIC [14] | MIC [15] | MIC [16] | MIC [17] | MIC [18] | MIC [19] | MIC [20] | MIC [21] | MIC [22] | MIC [23] | MIC [24]
16 µg/mL: MIC [12]

C[C@@H](O)[C@H]1C(=O)N2C(C(=O)O)=C(S[C@@H]3CN[C@H](C(=O)N(C)C)C3)[C@H](C)[C@H]12 [MEROPENEM]
0.75 µg/mL: MIC [1] | MIC [16] | MIC [20]
0.5 µg/mL: MIC [4] | MIC [6] | MIC [7]
16 µg/mL: MIC [24]
> 32 µg/mL: MIC [8] | MIC [9] | MIC [10] | MIC [13] | MIC [15] | MIC [18] | MIC [21] | MIC [23]
0.38 µg/mL: MIC [17]
1.5 µg/mL: MIC [2]
8 µg/mL: MIC [25]
3 µg/mL: MIC [30]
4 µg/mL: MIC [29]
6 µg/mL: MIC [27]
32 µg/mL: MIC [3] | MIC [5] | MIC [11] | MIC [14] | MIC [19] | MIC [22]
2: fold change (FC) [26] | fold change (FC) [28]

C[C@@H](O)[C@H]1C(=O)N2C(C(=O)O)=C(SCCNC=N)C[C@H]12 [IMIPENEM ANHYDROUS]
0.38 µg/mL: MIC [12]
4: fold change (FC) [31]
8 µg/mL: MIC [22]
16 µg/mL: MIC [32]
2 µg/mL: MIC [1]
0.19 µg/mL: MIC [36]
3 µg/mL: MIC [2] | MIC [20]
1.5 µg/mL: MIC [33] | MIC [16]
8: fold change (FC) [34]
32 µg/mL: MIC [3] | MIC [5] | MIC [10] | MIC [11] | MIC [13] | MIC [14] | MIC [15] | MIC [18] | MIC [19] | MIC [21] | MIC [23] | MIC [24]
0.75 µg/mL: MIC [37]
256 µg/mL: MIC [25]
> 32 µg/mL: MIC [8] | MIC [9]
128 µg/mL: MIC [27]
64 µg/mL: MIC [35]
1 µg/mL: MIC [4] | MIC [6] | MIC [7] | MIC [17]

CO/N=C(\C(=O)N[C@@H]1C(=O)N2C(C(=O)[O-])=C(C[N+]3(C)CCCC3)CS[C@H]12)c1csc(N)n1 [CEFEPIME]
96 µg/mL: MIC [15]
6 µg/mL: MIC [17]
256 µg/mL: MIC [3] | MIC [5] | MIC [14] | MIC [18] | MIC [19] | MIC [21]

GENTAMICIN
> 256 µg/mL: MIC [1] | MIC [2] | MIC [3] | MIC [4] | MIC [5] | MIC [6] | MIC [8] | MIC [9] | MIC [10] | MIC [11] | MIC [13] | MIC [14] | MIC [15] | MIC [16] | MIC [18] | MIC [19] | MIC [20] | MIC [21] | MIC [22] | MIC [23] | MIC [24]
256 µg/mL: MIC [7] | MIC [17]

CCN1CCN(C(=O)N[C@@H](C(=O)N[C@@H]2C(=O)N3[C@@H]2SC(C)(C)[C@@H]3C(=O)O)c2ccccc2)C(=O)C1=O [PIPERACILLIN]
> 256 µg/mL: MIC [1] | MIC [2] | MIC [3] | MIC [4] | MIC [5] | MIC [6] | MIC [7] | MIC [8] | MIC [9] | MIC [10] | MIC [11] | MIC [13] | MIC [14] | MIC [15] | MIC [16] | MIC [17] | MIC [18] | MIC [19] | MIC [20] | MIC [21] | MIC [22] | MIC [23] | MIC [24]

NCC[C@H](O)C(=O)N[C@@H]1C[C@H](N)[C@@H](O[C@H]2O[C@H](CN)[C@@H](O)[C@H](O)[C@H]2O)[C@H](O)[C@H]1O[C@H]1O[C@H](CO)[C@@H](O)[C@H](N)[C@H]1O [AMIKACIN]
12 µg/mL: MIC [4]
> 256 µg/mL: MIC [1] | MIC [2] | MIC [3] | MIC [5] | MIC [6] | MIC [8] | MIC [9] | MIC [10] | MIC [11] | MIC [13] | MIC [14] | MIC [15] | MIC [18] | MIC [19] | MIC [20] | MIC [21] | MIC [22] | MIC [23] | MIC [24]
8 µg/mL: MIC [7]
128 µg/mL: MIC [16]
3 µg/mL: MIC [17]
